From ChEMBL document CHEMBL4316629, “Discovery of 1,3-diphenyl-1H-pyrazole derivatives containing rhodanine-3-alkanoic acid groups as potential PTP1B inhibitors” (Bioorg Med Chem Lett, 2019)
Active and inactive are the calls of the source. No cut-off for these calls is given here.

Organism: Homo sapiens
Assay: Selectivity index, ratio of IC50 for inhibition of TCPTP (unknown origin) using pNPP as substrate to IC50 for inhibition of PTP1B (unknown origin) using pNPP as substrate
In short: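 Both TCPTP and PTP1B IC50 values were measured by the same pNPP hydrolysis assay, derived by regression from triplicate dose-response data. The index is the TCPTP IC50 divided by the PTP1B IC50.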

SMILES	Ratio IC50
O=C(O)CCCCN1C(=O)/C(=C/c2cn(-c3ccccc3)nc2-c2ccc(Cl)cc2Cl)SC1=S	2 to 9

Target: T1, Tyrosine-protein phosphatase non-receptor type 1 (Homo sapiens) (UniProt P18031)
T1 sequence (whole entry): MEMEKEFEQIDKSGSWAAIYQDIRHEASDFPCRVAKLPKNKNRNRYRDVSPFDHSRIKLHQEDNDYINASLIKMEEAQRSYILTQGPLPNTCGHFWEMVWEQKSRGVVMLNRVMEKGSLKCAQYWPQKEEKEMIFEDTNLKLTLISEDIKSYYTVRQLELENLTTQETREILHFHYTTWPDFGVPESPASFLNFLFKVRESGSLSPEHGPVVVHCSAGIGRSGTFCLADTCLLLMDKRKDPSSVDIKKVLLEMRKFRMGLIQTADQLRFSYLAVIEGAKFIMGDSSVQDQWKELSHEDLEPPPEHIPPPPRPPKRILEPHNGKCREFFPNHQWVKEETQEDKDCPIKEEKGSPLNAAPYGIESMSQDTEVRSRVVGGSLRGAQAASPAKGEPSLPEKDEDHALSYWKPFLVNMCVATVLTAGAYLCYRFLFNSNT
Assay: Time dependent inhibition of PTP1B (unknown origin) using pNPP as substrate

SMILES	TDI
O=C(O)CCCCN1C(=O)/C(=C/c2cn(-c3ccccc3)nc2-c2ccc(Cl)cc2Cl)SC1=S	inactive

Target: T2, Tyrosine-protein phosphatase non-receptor type 11 (Homo sapiens) (UniProt Q06124)
T2 sequence (whole entry): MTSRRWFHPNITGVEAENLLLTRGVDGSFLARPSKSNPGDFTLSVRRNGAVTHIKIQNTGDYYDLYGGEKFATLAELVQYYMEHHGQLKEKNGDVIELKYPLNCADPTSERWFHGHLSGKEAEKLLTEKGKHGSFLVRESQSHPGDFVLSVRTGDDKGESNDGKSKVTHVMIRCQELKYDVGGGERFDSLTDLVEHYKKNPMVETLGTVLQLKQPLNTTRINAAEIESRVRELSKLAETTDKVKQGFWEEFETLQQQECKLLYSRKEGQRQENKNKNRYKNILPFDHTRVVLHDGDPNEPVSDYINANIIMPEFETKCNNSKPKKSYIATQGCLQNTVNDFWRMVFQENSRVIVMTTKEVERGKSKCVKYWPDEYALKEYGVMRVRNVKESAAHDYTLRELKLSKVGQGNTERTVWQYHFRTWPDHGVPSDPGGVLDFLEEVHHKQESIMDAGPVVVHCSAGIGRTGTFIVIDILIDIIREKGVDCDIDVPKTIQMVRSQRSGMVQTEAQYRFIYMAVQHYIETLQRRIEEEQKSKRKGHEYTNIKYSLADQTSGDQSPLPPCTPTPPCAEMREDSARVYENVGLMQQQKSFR
Assay: Inhibition of SHP2 (unknown origin) at 20 ug/ml using pNPP as substrate
In short: (§1)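 Single-point screen at 20 µg/mL of compound against each phosphatase (LAR, SHP-1, SHP-2), with pNPP hydrolysis as the read-out.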

SMILES	inhibition
O=C(O)CCCCN1C(=O)/C(=C/c2cn(-c3ccccc3)nc2-c2ccc(Cl)cc2Cl)SC1=S	inactive

Target: T1, Tyrosine-protein phosphatase non-receptor type 1 (Homo sapiens)
Assay: Potency index, ratio of IC50 for oleanolic acid to IC50 for test compound for inhibition of PTP1B (unknown origin) using pNPP as substrate
In short: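 Both IC50 values come from dose-response inhibition of PTP1B with pNPP as substrate, fitted by regression (mean ± SD, n = 3). The ratio divides the IC50 of the reference PTP1B inhibitor by that of the test compound.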

SMILES	Ratio IC50
O=C(O)CCCCN1C(=O)/C(=C/c2cn(-c3ccccc3)nc2-c2ccc(Cl)cc2Cl)SC1=S	2.5

Target: T3, Tyrosine-protein phosphatase non-receptor type 2 (Homo sapiens, UniProt P17706)
T3 sequence (P17706 whole entry): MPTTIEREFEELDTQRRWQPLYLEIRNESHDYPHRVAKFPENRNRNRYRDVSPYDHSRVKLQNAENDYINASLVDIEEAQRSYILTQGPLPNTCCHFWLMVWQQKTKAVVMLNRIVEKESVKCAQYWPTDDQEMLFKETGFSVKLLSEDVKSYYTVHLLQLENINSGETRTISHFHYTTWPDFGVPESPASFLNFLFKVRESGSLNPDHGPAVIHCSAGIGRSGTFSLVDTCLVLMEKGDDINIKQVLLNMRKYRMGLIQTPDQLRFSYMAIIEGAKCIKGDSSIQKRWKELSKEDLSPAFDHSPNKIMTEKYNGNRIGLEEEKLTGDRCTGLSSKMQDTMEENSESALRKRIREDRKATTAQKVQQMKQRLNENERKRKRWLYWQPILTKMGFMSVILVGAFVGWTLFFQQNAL
Assay: Inhibition of TCPTP (unknown origin) using pNPP as substrate

SMILES	IC50
O=C(O)CCCCN1C(=O)/C(=C/c2cn(-c3ccccc3)nc2-c2ccc(Cl)cc2Cl)SC1=S	5770 nM

Target: Tyrosine-protein phosphatase non-receptor type 6 (Homo sapiens, UniProt P29350)
Sequence (P29350 whole entry): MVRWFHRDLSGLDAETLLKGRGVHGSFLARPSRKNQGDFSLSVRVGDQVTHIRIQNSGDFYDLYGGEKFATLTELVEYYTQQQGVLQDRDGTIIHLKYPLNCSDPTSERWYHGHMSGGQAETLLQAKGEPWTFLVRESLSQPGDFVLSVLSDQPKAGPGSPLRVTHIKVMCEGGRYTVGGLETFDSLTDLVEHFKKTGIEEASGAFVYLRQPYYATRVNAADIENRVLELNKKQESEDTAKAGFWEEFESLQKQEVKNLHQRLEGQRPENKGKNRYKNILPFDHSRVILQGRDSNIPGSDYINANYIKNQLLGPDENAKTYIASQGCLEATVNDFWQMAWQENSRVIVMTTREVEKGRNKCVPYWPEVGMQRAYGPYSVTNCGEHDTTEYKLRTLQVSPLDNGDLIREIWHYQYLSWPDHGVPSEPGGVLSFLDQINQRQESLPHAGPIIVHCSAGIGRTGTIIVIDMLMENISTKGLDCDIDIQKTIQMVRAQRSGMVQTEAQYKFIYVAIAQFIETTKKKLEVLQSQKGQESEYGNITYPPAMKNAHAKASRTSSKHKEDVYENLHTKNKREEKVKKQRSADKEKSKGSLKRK
Assay: Inhibition of SHP1 (unknown origin) at 20 ug/ml using pNPP as substrate
In short: as §1

SMILES	inhibition
O=C(O)CCCCN1C(=O)/C(=C/c2cn(-c3ccccc3)nc2-c2ccc(Cl)cc2Cl)SC1=S	inactive

Target: T4, Tyrosine-protein phosphatase non-receptor type 1 (Homo sapiens, UniProt P18031)
T4 sequence (P18031 whole entry): T1 sequence (whole entry)
Assay: Inhibition of PTP1B (unknown origin) using pNPP as substrate

SMILES	IC50
O=C(O)[C@@H](Cc1ccccc1)N1C(=O)/C(=C/c2cn(-c3ccccc3)nc2-c2ccc(Br)cc2)SC1=S	4420 nM
O=C(O)[C@@H](Cc1ccccc1)N1C(=O)/C(=C/c2cn(-c3ccccc3)nc2-c2ccc(Cl)cc2)SC1=S	2100 nM
O=C(O)CCCCCN1C(=O)/C(=C/c2cn(-c3ccccc3)nc2-c2ccc(Cl)cc2)SC1=S	1850 nM
O=C(O)CCCCN1C(=O)/C(=C/c2cn(-c3ccccc3)nc2-c2ccc(Cl)cc2)SC1=S	2200 nM
O=C(O)CCCN1C(=O)/C(=C/c2cn(-c3ccccc3)nc2-c2ccc(Cl)cc2)SC1=S	2270 nM
O=C(O)CCN1C(=O)/C(=C/c2cn(-c3ccccc3)nc2-c2ccc(Cl)cc2)SC1=S	6580 nM
O=C(O)CCCCN1C(=O)/C(=C/c2cn(-c3ccccc3)nc2-c2ccc(Cl)cc2Cl)SC1=S	670 nM

Target: T4, Tyrosine-protein phosphatase non-receptor type 1
Assay: Competitive type inhibition of PTP1B (unknown origin) using pNPP as substrate by Lineweaver-Burk plot analysis

SMILES	Ki
O=C(O)CCCCN1C(=O)/C(=C/c2cn(-c3ccccc3)nc2-c2ccc(Cl)cc2Cl)SC1=S	310 nM

Target: Receptor-type tyrosine-protein phosphatase F (Homo sapiens) (UniProt P10586)
Sequence (P10586 whole entry): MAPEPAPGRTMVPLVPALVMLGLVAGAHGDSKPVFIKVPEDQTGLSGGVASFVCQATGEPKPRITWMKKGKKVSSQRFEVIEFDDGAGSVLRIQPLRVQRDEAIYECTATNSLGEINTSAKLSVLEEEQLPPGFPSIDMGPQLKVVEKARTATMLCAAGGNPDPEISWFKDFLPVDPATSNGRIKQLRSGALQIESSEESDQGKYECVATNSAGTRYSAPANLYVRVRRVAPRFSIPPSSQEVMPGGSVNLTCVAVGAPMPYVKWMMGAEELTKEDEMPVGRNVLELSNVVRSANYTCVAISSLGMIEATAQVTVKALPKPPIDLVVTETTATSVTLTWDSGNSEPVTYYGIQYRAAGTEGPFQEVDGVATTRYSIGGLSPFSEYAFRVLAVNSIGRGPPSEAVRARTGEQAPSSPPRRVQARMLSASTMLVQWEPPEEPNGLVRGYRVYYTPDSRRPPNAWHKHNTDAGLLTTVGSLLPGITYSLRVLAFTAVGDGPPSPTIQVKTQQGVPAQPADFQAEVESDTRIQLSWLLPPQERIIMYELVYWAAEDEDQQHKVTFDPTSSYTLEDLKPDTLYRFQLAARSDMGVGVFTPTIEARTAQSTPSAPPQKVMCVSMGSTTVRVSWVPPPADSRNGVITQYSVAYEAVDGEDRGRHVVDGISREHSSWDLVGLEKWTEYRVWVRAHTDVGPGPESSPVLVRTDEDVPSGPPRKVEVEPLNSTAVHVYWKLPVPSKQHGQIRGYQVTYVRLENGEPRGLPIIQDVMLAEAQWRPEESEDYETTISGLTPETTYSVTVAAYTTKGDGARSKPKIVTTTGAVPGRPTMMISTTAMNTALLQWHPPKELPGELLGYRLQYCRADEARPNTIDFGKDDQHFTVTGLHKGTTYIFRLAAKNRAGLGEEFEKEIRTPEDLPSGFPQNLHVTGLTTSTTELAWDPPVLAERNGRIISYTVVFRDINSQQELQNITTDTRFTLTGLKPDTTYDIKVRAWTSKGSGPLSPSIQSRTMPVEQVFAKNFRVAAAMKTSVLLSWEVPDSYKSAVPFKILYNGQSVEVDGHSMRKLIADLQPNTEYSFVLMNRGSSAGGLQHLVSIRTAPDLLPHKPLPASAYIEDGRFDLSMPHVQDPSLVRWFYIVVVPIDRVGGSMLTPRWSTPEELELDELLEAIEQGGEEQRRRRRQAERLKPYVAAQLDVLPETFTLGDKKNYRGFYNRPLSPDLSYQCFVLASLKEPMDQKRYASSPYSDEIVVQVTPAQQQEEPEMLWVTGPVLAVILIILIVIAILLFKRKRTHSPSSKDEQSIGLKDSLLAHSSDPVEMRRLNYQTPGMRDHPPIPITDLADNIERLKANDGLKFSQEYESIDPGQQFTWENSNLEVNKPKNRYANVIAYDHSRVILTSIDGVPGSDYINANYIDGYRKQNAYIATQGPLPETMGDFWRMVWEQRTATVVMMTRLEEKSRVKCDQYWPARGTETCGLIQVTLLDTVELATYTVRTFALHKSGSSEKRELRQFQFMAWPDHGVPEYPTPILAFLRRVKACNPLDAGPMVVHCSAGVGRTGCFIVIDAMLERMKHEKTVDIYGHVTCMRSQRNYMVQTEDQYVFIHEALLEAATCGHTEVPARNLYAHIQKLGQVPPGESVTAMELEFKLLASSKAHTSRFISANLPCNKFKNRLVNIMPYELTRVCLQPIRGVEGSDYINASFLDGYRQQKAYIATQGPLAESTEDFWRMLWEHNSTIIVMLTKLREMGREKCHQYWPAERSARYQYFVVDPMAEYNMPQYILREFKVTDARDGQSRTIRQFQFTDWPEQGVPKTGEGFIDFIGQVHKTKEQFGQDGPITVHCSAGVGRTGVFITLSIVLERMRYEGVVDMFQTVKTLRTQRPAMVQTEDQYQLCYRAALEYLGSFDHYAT
Assay: Inhibition of LAR (unknown origin) at 20 ug/ml using pNPP as substrate
In short: as §1

SMILES	inhibition
O=C(O)CCCCN1C(=O)/C(=C/c2cn(-c3ccccc3)nc2-c2ccc(Cl)cc2Cl)SC1=S	inactive

Target: T5, M-phase inducer phosphatase 2 (Homo sapiens, UniProt P30305)
T5 sequence (P30305 whole entry): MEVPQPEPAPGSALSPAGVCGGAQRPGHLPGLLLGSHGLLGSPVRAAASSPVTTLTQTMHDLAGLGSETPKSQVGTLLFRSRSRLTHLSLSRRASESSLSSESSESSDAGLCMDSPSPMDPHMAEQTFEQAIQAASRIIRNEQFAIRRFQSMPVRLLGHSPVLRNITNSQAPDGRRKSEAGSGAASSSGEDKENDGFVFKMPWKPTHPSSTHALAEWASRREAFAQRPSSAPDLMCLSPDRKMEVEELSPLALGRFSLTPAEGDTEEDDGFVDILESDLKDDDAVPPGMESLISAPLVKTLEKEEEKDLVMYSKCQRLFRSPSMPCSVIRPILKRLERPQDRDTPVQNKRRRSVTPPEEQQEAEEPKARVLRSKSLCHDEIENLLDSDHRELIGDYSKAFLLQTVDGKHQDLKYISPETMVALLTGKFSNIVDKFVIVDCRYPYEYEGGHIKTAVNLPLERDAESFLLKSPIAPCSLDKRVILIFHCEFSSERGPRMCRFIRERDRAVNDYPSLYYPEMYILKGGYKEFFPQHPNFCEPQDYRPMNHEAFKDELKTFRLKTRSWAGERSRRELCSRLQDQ
Assay: Inhibition of CDC25B (unknown origin) using pNPP as substrate
In short: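 Same pNPP-substrate phosphatase assay as for PTP1B, applied for selectivity. Compounds were first screened at 20 μg/mL, then tested over a dose range. IC50 was obtained by regression analysis and reported as mean ± SD of three replications. Oleanolic acid served as the positive control.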

SMILES	IC50
O=C(O)CCCCN1C(=O)/C(=C/c2cn(-c3ccccc3)nc2-c2ccc(Cl)cc2Cl)SC1=S	28100 nM
